Experimental findings from ChEMBL document CHEMBL4184152, “Thioether-stapled macrocyclic inhibitors of the EH domain of EHD1” (Bioorg Med Chem, 2018) are described below.

Test [1] has as its target T1, EH domain-containing protein 1 (Homo sapiens) (UniProt Q9H4M9).
T1 sequence (whole entry): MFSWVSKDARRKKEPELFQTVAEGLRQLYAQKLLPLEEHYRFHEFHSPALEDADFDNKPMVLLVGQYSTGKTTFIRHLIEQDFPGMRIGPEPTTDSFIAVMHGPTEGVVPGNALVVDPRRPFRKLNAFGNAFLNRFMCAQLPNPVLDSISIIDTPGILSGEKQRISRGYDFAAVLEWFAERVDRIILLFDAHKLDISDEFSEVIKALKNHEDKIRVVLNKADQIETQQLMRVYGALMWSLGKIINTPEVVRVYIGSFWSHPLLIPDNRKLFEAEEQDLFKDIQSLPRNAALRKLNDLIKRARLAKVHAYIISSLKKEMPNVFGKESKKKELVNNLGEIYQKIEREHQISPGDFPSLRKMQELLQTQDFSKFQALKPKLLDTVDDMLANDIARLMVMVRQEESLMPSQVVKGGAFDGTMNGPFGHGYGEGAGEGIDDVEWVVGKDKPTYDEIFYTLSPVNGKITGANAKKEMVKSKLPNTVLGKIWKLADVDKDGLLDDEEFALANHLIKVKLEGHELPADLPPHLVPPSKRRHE
The test can be described thus: Inhibition of EHD1-EH in human HeLa cells assessed as reduction in internalized transferrin-488 recycling at 50 uM measured after 60 mins by pulse-chase method. In kind it is cell-based. In outline: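 HeLa cells were grown in DMEM/10% FBS to 80% confluence, then starved 30 min in DMEM with 0.5% BSA. Cells got a 60-min pulse with Tf-488 (25 µg/mL), with inhibitor present. A 30-min chase followed with 2 mg/mL unlabeled transferrin plus inhibitor, 0.2% DMSO final. Cells were washed in cold PBS, trypsinized and fixed. Flow cytometry counted 10,000 live cells; 50 µM primaquine was the positive control.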

In test [2] the target is T2, Epidermal growth factor receptor substrate 15 (Homo sapiens, UniProt P42566).
T2 sequence (P42566 whole entry): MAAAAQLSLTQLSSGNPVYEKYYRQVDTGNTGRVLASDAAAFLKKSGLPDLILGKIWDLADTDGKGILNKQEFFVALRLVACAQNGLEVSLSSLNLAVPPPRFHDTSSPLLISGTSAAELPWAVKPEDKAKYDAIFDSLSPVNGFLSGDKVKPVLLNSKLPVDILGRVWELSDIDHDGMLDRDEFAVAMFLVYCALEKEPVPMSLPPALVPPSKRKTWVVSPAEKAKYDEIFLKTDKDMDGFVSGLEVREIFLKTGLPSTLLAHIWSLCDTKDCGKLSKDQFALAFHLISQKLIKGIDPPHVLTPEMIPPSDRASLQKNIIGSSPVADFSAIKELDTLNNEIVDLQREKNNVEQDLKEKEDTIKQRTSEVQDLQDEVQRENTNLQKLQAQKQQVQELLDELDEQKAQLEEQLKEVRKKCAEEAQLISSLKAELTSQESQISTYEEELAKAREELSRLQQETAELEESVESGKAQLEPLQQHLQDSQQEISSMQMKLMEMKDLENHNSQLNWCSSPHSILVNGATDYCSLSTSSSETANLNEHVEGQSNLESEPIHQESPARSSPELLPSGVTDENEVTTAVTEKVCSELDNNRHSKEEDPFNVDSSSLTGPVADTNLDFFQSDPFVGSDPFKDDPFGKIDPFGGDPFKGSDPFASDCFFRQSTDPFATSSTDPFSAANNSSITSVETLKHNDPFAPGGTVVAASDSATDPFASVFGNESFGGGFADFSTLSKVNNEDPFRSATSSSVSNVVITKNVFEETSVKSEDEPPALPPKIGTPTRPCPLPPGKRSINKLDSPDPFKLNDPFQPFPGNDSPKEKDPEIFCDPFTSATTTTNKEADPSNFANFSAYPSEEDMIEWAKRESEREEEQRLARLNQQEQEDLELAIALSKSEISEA
The test can be described thus: Binding affinity to GST-fused Eps15 EH2 domain (unknown origin) expressed in Escherichia coli BL21 cells under high salt condition by fluorescence polarization assay. In outline: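 Eps15-EH2 protein concentration was set by A280 using an extinction coefficient of 13980 M-1cm-1. Binding of fluorescein-labeled peptides to Eps15-EH2 was measured in an FP direct binding format with varying protein concentration.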

The target of test [3] is T3, EH domain-containing protein 1 (Homo sapiens, UniProt Q9H4M9).
T3 sequence (Q9H4M9 whole entry): T1 sequence (whole entry)
The test can be described thus: Binding affinity to GST-fused EHD1 EH domain (unknown origin) expressed in Escherichia coli BL21 cells measured after 1 hr in presence of 150 mM NaCl by fluorescence polarization assay. In outline: (§1)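 NaCl was 15 mM or 150 mM. Polarization was read 1 h after probe addition and re-read later to confirm equilibrium. Kd came from curve fits; technical triplicates, three independent experiments.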

Test [4] is filed under the species Homo sapiens. The test can be described thus: Selectivity ratio of IC50 for GST-fused Eps15 EH2 domain (unknown origin) expressed in Escherichia coli BL21 cells to IC50 for GST-fused EHD1 EH domain (unknown origin).
Test [5] concerns the target T3, EH domain-containing protein 1. As to the kind of experiment: Binding affinity to GST-fused EHD1 EH domain (unknown origin) expressed in Escherichia coli BL21 cells measured after 1 hr in presence of 15 mM NaCl by fluorescence polarization assay. In outline:
as §1

Activity calls are given as the source filed them. The calls are words filed in the database; no cut-off is given here. Where a SMILES comes first, the peptide text is derived from it.

Consider `COc1cc(NC(C)CCCN)c2ncccc2c1` (configuration not stated), for which the inhibition entry in test [1] was “Active”.
Same read-out and setting: with `NC(=O)C[C@@H]1NC(=O)[C@H](Cc2ccc(O)cc2)NC(=O)CNC(=O)CNC(=O)[C@H](CCC(=O)O)NC(=O)[C@H](CCC(=O)O)NC(=O)[C@H](Cc2ccccc2)NC(=O)[C@@H]2CCCN2C1=O` (HELM PEPTIDE1{Y.N.P.F.E.E.G.G}$PEPTIDE1,PEPTIDE1,1:R1-8:R2$$$V2.0) the entry was “inactive”; with `C#CCCC(=O)N[C@H]1CSCc2ccc(cc2)CSCCNC(=O)[C@H](CCC(=O)O)NC(=O)[C@H](CCC(=O)O)NC(=O)[C@H](Cc2ccccc2)NC(=O)[C@@H]2CCCN2C(=O)[C@H](CC(N)=O)NC(=O)[C@H](Cc2ccc(O)cc2)NC1=O` (HELM PEPTIDE1{[C#CCCC(=O)[*:2]].C.Y.N.P.F.E.E}|CHEM1{[c1cc(C[*:1])ccc1CSCCN[*:2]]}$PEPTIDE1,CHEM1,2:R3-1:R1|PEPTIDE1,CHEM1,8:R2-1:R2$$$V2.0), “inactive”.
On to `CC(=O)N(CCCC[C@@H]1NC(=O)CNC(=O)[C@H](CCC(=O)O)NC(=O)[C@H](CCC(=O)O)NC(=O)[C@H](Cc2ccccc2)NC(=O)[C@@H]2CCCN2C(=O)[C@H](CC(N)=O)NC(=O)[C@H](Cc2ccc(O)cc2)NC1=O)C(=O)c1ccccc1-c1c2ccc(=O)cc-2oc2cc(O)ccc12` (HELM PEPTIDE1{E.E.G.[CC(=O)N(CCCC[C@H](N[*:1])C(=O)[*:2])C(=O)c1ccccc1-c1c2ccc(=O)cc-2oc2cc(O)ccc12].Y.N.P.F}$PEPTIDE1,PEPTIDE1,1:R1-8:R2$$$V2.0), for which the IC50 in test [2] is more than 100 µM. Also, the Kd in test [3] was 15.1 µM; in test [5], 3 µM. The Ratio IC50 in test [4] stood at 15.
